Consider five compounds from ChEMBL document CHEMBL3868588, “Emestrins: Anti-Cryptococcus Epipolythiodioxopiperazines from Podospora australis” (J Nat Prod, 2016).

pIC50: −log10 of the molar value. Values after ≈ are worked out from the molar mass of the structure shown.

The term MIC denotes the lowest concentration found to suppress growth. The low end stands for a more susceptible organism, the high end for a less susceptible organism. The pIC50 is the IC50 on a negative log10 scale, so that one unit is a factor of ten. High values mean a low IC50, low ones a high IC50.

Experiment [1] deals with Cryptococcus neoformans. Nature of the experiment: Antifungal activity against Cryptococcus neoformans H99 after 48 hrs by resazurin-staining based serial dilution method. The format is functional. As to conditions: var grubii H99 . Summed up: (§1)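 Serial dilution per NCCLS guidance in 96-well plates with YM test medium (1% maltose extract, 0.2% yeast extract, 0.4% agar). Compounds in DMSO, diluted in growth medium; amphotericin B positive control. Incubated at 25 °C; C. albicans ATCC 10231 read at 24 h, C. neoformans H99 at 48 h. Visual end point, OD and PrestoBlue resazurin viability; MIC = lowest concentration giving 100% inhibition versus untreated control.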

Experiment [2] concerns Candida albicans. Nature of the experiment: Antifungal activity against Candida albicans ATCC 10231 measured after 24 hrs by resazurin-staining based serial dilution method. Conditions: ATCC 10231, 24 h. Format: functional. In short, it runs like this: as §1
(The colour change of resazurin is a common sign of viable cells or microbes.)

Experiment [3] can be described thus: Antiproliferative activity against human DU145 cells. Format: functional, cell-based. Conditions: DU-145.

As to `COc1ccc2cc1Oc1cc(ccc1OC)C(=O)O[C@H]1C=COC=C3[C@@H](O)[C@]45SS[C@](C2)(C(=O)N4[C@@H]31)N(C)C5=O`, the MIC in experiment [1] was 1.6 µg/mL (≈ 2.68 µM); in experiment [2], > 25.6 µg/mL.
Regarding `COc1ccc2cc1Oc1cc(ccc1OC)[C@H](O)[C@]13SSSS[C@@]4(C(=O)N1C)[C@H](O)C1=COC=C[C@H](OC2=O)[C@H]1N4C3=O`, the MIC in experiment [1] was 25.6 µg/mL (≈ 37.8 µM); in experiment [2], > 25.6 µg/mL.
As for `COc1ccc2cc1Oc1cc(ccc1OC)[C@H](O)[C@]13SSS[C@@]4(C(=O)N1C)[C@H](O)C1=COC=C[C@H](OC2=O)[C@H]1N4C3=O`, the MIC in experiment [1] was 6.4 µg/mL (≈ 9.93 µM); in experiment [2], > 25.6 µg/mL.
Regarding `COc1ccc2cc1Oc1cc(ccc1OC)[C@H](O)[C@]13SS[C@@]4(C(=O)N1C)[C@H](O)C1=COC=C[C@H](OC2=O)[C@H]1N4C3=O`, the figures for the MIC in experiment [1] and in experiment [2] were 0.8 µg/mL (≈ 1.31 µM) and 6.4 µg/mL (≈ 10.4 µM), respectively. Besides, the pIC50 in experiment [3] is 8.03.
Turning to `C[C@@H]1[C@H](O)[C@@H](C)/C=C/C=C/C=C/C=C/C=C/C=C/C=C/[C@H](O[C@@H]2O[C@H](C)[C@@H](O)[C@H](N)[C@@H]2O)C[C@@H]2O[C@](O)(C[C@@H](O)C[C@@H](O)[C@H](O)CC[C@@H](O)C[C@@H](O)CC(=O)O[C@H]1C)C[C@H](O)[C@H]2C(=O)O` [AMPHOTERICIN B], the minimal inhibitory concentration (MIC) in experiment [1] was 0.8 µg/mL (≈ 0.866 µM); in experiment [2], 1.6 µg/mL (≈ 1.73 µM).
